Assay results as given in paper PMC7105043 (Journal of the Chinese Medical Association, 2017).
In brackets after ≈: the same amount, converted by molar mass.

How the values were obtained:
XTT cytotoxicity assay = format: cell-based, human; conditions: dog, MDCK cells
Outline: (§1)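 Test compound serially diluted in complete MEM (10% heat-inactivated FBS) and added to A549 cells seeded at 1 × 10^4 cells/well and pre-incubated 24 h. Cells exposed 3 days at 35 °C, 5% CO2, then XTT reagent for 4 h. Absorbance read at 450 nm, reference 620 nm. Viability relative to untreated control (100%). Triplicate wells, at least three independent runs.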

[1] = test system: pandemic influenza A (H1N1) virus (A/California/07/2009); assay: microbe, parasite or virus in culture; format: cell-based
[2] = test system: pandemic influenza A (H1N1) virus; format: cell-based
[3] = test system: pandemic influenza A (H1N1) virus; format: cell-based; remark: listed apart in the source
[4] = test system: pandemic influenza A (H1N1) virus; format: cell-based; remark: listed apart in the source
[5] = test system: H1N1 A/Puerto Rico/8/34-NS116-GFP; conditions: ref 25 (Theisen et al); cited from earlier work
[6] = ref 25 (Theisen et al); cited from earlier work
A549 cells = assay: XTT cytotoxicity assay; format: cell-based, human; conditions: XTT, 3 days; method says A549 cells, Table 1 says MDCK cells
Outline: as §1

Row | Structure (SMILES) | CC50 at 3 days (XTT cytotoxicity assay) [µg/mL] | protective effect against virus infection (cell viability) [2] | inhibition of viral RNA synthesis (qRT-PCR) [3] | green fluorescence (viral glycoprotein foci) [4] | other results
1 | O=c1c(O)c(-c2ccc(O)cc2)oc2cc(O)cc(O)c12 [kaempferol] | > 100 |  |  |  | 
2 | C[C@@H]1O[C@@H](OC[C@H]2O[C@@H](Oc3c(-c4ccc(O)c(O)c4)oc4cc(O)cc(O)c4c3=O)[C@H](O)[C@@H](O)[C@@H]2O)[C@H](O)[C@H](O)[C@H]1O [rutintrihydrate, rutin trihydrate] | > 100 |  |  |  | 
3 | O=C(O)c1cc(O)c(O)c(O)c1 [gallic acid] | 22.1 ± 0.6 (≈ 130 µM) | protective effects | significant inhibition | decreased in a dose-dependent manner | reduction of viral production (plaque assay) ([1]; 2.5 μg/mL): approximately 50%; EC50 ([1]; Influenza A virus, H1N1, 72 h, read-out: Plaque inhibition (EC50)): 2.6 ± 0.07 µg/mL (≈ 15.3 µM); EC50 [5]: 50.8 µM; CC50 [6]: 770 µM
4 | O=c1c(O)c(-c2ccc(O)c(O)c2)oc2cc(O)cc(O)c12 [quercetin hydrate] | > 100 |  |  |  | 
5 | O.Oc1cc(O)c2c(c1)O[C@H](c1ccc(O)c(O)c1)[C@@H](O)C2 [catechin] |  | protective effects | significant inhibition | decreased in a dose-dependent manner | XTT cytoxicity (CC50) (A549 cells): >100 µg/mL; Plaque inhibition (EC50) [1]: 18.4 ± 0.7 µg/mL; reduction of viral production (plaque assay) ([1]; 25 μg/mL): approximately 50%; EC50 (XTT viability of infected cells, Fig. 1) [2]: 10 to 25 µg/mL
